The RNAGym collection of RNA variant scans (doi:10.1126/science.aae0568)
Variants at the floor of the assay were thinned out.

B1: tRNA (parent)
chain: GUUCCGUUGGCGUAAUGGUAACGCGUCUCCCUCCUAAGGAGAAGACUGCGGGUUCGAGUCCCGUACGGAACG

Variants of: B1
Assay: yeast fitness relative to wild type (ratio to wild type); higher = fitter; tRNA-Arg(CCU), competitive growth, 37 C, YPD
Summary of the method: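 A pool of Saccharomyces cerevisiae strains, each with a tRNA-Arg(CCU) gene variant at the native genomic locus, was competed in YPD at 37°C for 24 hours across six parallel replicates. The variants had been chemically synthesised at a 3% per-site mutation rate over 69 sites, and gene amplicons before and after competition were read by 100-nucleotide paired-end sequencing. Darwinian fitness relative to wild type rested on changes in genotype frequencies. Genotypes required ≥ 100 starting reads, and estimates < 0.5 were set to 0.5.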

Variant | yeast fitness
C22G A37C A45U G67A | 0.581
C22G C29G A36C G39C C46G G52A G67C | ≤ 0.5
C22G A40U U54A | ≤ 0.5
C22G A57G A65G | 0.624
C22G C27G C31G A57U | ≤ 0.5
C22G A42G C49U | 0.712
C22G A37C U54C | ≤ 0.5
C22G C30G U59G | ≤ 0.5
C22G C34A G41A | ≤ 0.5
C22G A65G | 0.932
C22G A65U | 1.03
C22G C33A C49G | 0.592
C22G C31G C55U C61G C62G | ≤ 0.5
C22G A42G U59A G68C | ≤ 0.5
C22G C27G A43U A45C U54A | ≤ 0.5
C22G C27U G68A | 0.623
C22G C31U A65G | 0.867
C22G C24U A37C G51C C55U A70U | ≤ 0.5
C22G C27G A45U C49U A57G A70G | ≤ 0.5
C22G A43U | 0.952
C22G A70U | 1.01
C22G A70C | 0.963
C22G C24A G68C | ≤ 0.5
C22G C31U | 1

Variant | yeast fitness
C22G C31G | 0.745
C22G C31A | 0.78
C22G C24A C55A | ≤ 0.5
C22G C29A A42C | 0.542
C22G A42C C62U | 0.52
C22G A43U U64C | 0.611
C22G A57U C61U | ≤ 0.5
C22G A42G | 0.716
C22G A42U | 0.699
C22G C31G C62U A70U | ≤ 0.5
C22G A57C | 0.684
C22G A57G | 0.676
C22G A57U G63C | ≤ 0.5
C22G A36C C55U C60A C62G A69U | 0.563
C22G C31U C46U A69U | 0.526
C22G C27G U47C U59C C62U G68U | ≤ 0.5
C22G C31A U47C C49G G63C A69U | ≤ 0.5
C22G C27A C46U | 0.539
C22G C27G U59C C62U U64C G68U | ≤ 0.5
C22G C29G G56A | 0.575
C22G A42C A65U G67A | ≤ 0.5
C22G A69C A70G | 0.632
C22G C31G C61A | ≤ 0.5
C22G C27G C29G C34A A43U A69C | ≤ 0.5

Variant | yeast fitness
C22G C27A G63A | ≤ 0.5
C22G A43C U53C C55G | ≤ 0.5
C22G C31G A57U | ≤ 0.5
C22G C24U G44A U53G | 0.521
C22G C24U | 0.894
C22G C24G | 0.595
C22G C24U C29U C30G U53A U54A | ≤ 0.5
C22G C31A A45U | 0.621
C22G C24U C29U C30G G63C | ≤ 0.5
C22G A43U U54C C62U | ≤ 0.5
C22G C29A G58A C61G A70U | ≤ 0.5
C22G A45C C49U A57U C62A | 0.619
C22G C33U A42U A43G C61A | ≤ 0.5
C22G A40G A70U | 0.609
C22G C30U C49A A57U C61U | 0.548
C22G C31G A69C | 0.566
C22G C27G C33U G39A G41A | ≤ 0.5
C22G C27U | 0.884
C22G C27A | 0.604
C22G C33U A36C A40U | 0.665
C22G C30G | 0.591
C22G C30A | 0.65
C22G C30U | 0.817
C22G C24G C27G | 0.766

Variant | yeast fitness
C22G C29G A43G G63U | ≤ 0.5
C22G C31G G52C | ≤ 0.5
C22G C24G G50A A70U | ≤ 0.5
C22G C27A C49U C55U G58U | ≤ 0.5
C22G C31U U59G | 0.539
C22G C24G C29U C33U A37C G52A C61U | ≤ 0.5
C22G C34A | 0.757
C22G C27G G39A U64C | 0.604
C22G C24A C61G C66A | ≤ 0.5
C22G C30G A45U | ≤ 0.5
C22G A40C A43U | ≤ 0.5
C22G C31U A70U | 0.661
C22G A43U C46G | ≤ 0.5
C22G C24G G50A A69C | 0.574
C22G C30U A37G A43U G67A | 0.603
C22G C30A G51A | ≤ 0.5
C22G A40U A43U C61U | ≤ 0.5
C22G C29G G44C G56A A57G G67U A70C | ≤ 0.5
C22G C27G C31G A37G C61G A69U | 0.758
C22G A36C U47A C66G | ≤ 0.5
C22G A69C | 0.82
C22G A69U | 0.903
C22G A43C A70U | 0.593
C22G C24U U64C | 0.538

Variant | yeast fitness
C22G C24A G38A A57G | ≤ 0.5
C22G C27G C29G C34A A43U U54C A65U | ≤ 0.5
C22G A42U G50U | 0.523
C22G C34A G56C | ≤ 0.5
C22G C31A A43G A70U | ≤ 0.5
C22G A45U C49G A65U | ≤ 0.5
C22G C24G A45C U47C G63C | ≤ 0.5
C22G C34A A40C A45U | 0.665
C22G C27G C31G C61G | 0.575
C22G C29G A36C G39C C46G G52A | ≤ 0.5
C22G C30A A42C G58A | ≤ 0.5
C22G A45U U47A | ≤ 0.5
C22G A36C U47A A69C | ≤ 0.5
C22G C27G A45U A57G A70G | 0.595
C22G C31G C66U A69C | 0.528
C22G C31U C66G | 0.512
C22G A57U C66U | 0.524
C22G A36C A40G G58C C60A | ≤ 0.5
C22G C27G C33U G41A | 0.631
C22G C29G A42G C46U A70U | ≤ 0.5
C22G C30U C49G | ≤ 0.5
C22G A36C C61U | ≤ 0.5
C22G C29G C33U A42G | ≤ 0.5
C22G C24U U28A C31G C55A G68C | ≤ 0.5

Variant | yeast fitness
C22A U54C | 0.917
C22G C24U A37C G51C C55U A69C A70U | 0.554
C22G C29G C46U A70U | 0.592
C22G A42C C60G | ≤ 0.5
C22G C24U C29U C33U A37C G52A C66U | ≤ 0.5
C22G C27A C49A G56C A65G | 0.746
C22G C31G G58C G67C | ≤ 0.5
C22G A45C A65C | ≤ 0.5
C22G C27G C31G C61G A69C | ≤ 0.5
C22G C29U A37U | 0.589
C22G A43C A45U G52A | ≤ 0.5
C22G A42U C62A | ≤ 0.5
C22G C31A A43G | ≤ 0.5
C22G A42G G48C A65U | ≤ 0.5
C22G C33G G51A | ≤ 0.5
C22G C27G C31G G41A C61G A69U | ≤ 0.5
C22G C24U C29U C30G | 0.579
C22G A36U | 0.66
C22G A36G | 0.966
C22G C30G U47C | ≤ 0.5
C22G C29U C31A | ≤ 0.5
C22G A37G C60A A70G | 0.501
C22G A57U A65C C66G | ≤ 0.5
C22G C29G A69U | 0.626

Variant | yeast fitness
C22G C31U G56A | 1.16
C22G C30A U47A | ≤ 0.5
C22G C29G G51A | 0.536
C22G C29G G51C | ≤ 0.5
C22G C24G C27G G58C | ≤ 0.5
C22G C27A A65G | ≤ 0.5
C22G A36G A37C C46A C49G U64G | ≤ 0.5
C22G A43U A69C | 0.656
C22G A43G A70U | 0.683
C22G A37C | 0.721
C22G C27G C29G C34A A43U A65U | ≤ 0.5
C22G C31A C49G G63C | 0.545
C22G A43U C62U | 0.56
C22G C29A A43C C60G | ≤ 0.5
C22A U53C C62U | ≤ 0.5
C22G C29A U53A | ≤ 0.5
C22G C30U C34U A43G | ≤ 0.5
C22G C24U C31U A40U U59A C61A | ≤ 0.5
C22G A45C G52C A57U A69C | 0.619
C22G A45G | 0.867
C22G A45U G48C A57C G67U | ≤ 0.5
C22G A36C A37C | ≤ 0.5
C22G C29G C66A A69U | ≤ 0.5
